The values below come from ChEMBL document CHEMBL1121885, “Inhibition of inosinic acid dehydrogenase by 8-substituted purine nucleotides” (J Med Chem, 1981).

Usually Ki stands for a measure of affinity in units of concentration, obtained from inhibition or displacement. A high value points to a looser hold on the target.

SMILES strings stand for the structures.

For the experiment, the target named is T1, Inosine-5'-monophosphate dehydrogenase (Escherichia coli K-12, UniProt P0ADG7).
T1 sequence (P0ADG7 whole entry): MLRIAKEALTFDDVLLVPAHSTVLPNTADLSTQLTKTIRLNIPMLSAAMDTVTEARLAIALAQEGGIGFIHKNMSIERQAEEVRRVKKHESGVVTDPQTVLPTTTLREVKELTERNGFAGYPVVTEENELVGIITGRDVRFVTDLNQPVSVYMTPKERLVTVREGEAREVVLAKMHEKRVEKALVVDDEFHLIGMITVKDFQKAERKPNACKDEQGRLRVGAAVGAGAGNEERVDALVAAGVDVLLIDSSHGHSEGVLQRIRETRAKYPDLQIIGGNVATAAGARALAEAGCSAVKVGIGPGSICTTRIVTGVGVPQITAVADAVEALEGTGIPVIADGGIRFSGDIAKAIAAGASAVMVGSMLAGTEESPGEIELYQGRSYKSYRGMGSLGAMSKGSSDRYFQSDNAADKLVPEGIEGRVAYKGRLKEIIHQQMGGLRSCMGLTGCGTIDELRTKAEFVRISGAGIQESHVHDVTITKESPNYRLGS
Nature of the experiment: Inhibition of inosine monophosphate dehydrogenase in Escherichia coli. In a few lines: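 E. coli B IMP-DH (0-40% ammonium sulfate fraction of frozen paste, redissolved in 0.05 M Tris pH 8.5). Enzyme-started, 25 °C, NADH rise at 360 nm; Ki from weighted fit to linear competitive equation.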
Turning to `Nc1ncnc2c1nc(SCc1ccc(C(=O)O)cc1)n2C1O[C@H](COP(=O)(O)O)[C@@H](O)[C@H]1O` (some centres not stated), the inhibitory constant (Ki) was 196 µM. In the case of `Nc1ncnc2c1nc(Br)n2[C@@H]1O[C@H](COP(=O)(O)O)[C@@H](O)[C@H]1O`, the affinity corresponds to a Ki of 161 µM. The same measure for `Nc1ncnc2c1nc(SCc1ccc(Cl)cc1)n2C1O[C@H](COP(=O)(O)O)[C@@H](O)[C@H]1O` (some centres not stated): 53 µM. Then `CC(C)(C)c1ccc(CSc2nc3c(=O)[nH]cnc3n2C2O[C@H](COP(=O)(O)O)[C@@H](O)[C@H]2O)cc1` (some centres not stated), with 129 µM; and `Nc1ncnc2c1nc(NCc1ccccc1)n2C1O[C@H](COP(=O)(O)O)[C@@H](O)[C@H]1O` (some centres not stated), with 275 µM; and `O=c1[nH]cnc2c1nc(SCc1ccc(Cl)cc1)n2C1O[C@H](COP(=O)(O)O)[C@@H](O)[C@H]1O` (some centres not stated), with 29 µM.

As to `O=P(O)(O)OC[C@H]1OC(n2c(Sc3ccccc3)nc3c(O)ncnc32)[C@H](O)[C@@H]1O` (some centres not stated), affinity was put at a Ki of 68 µM. `Nc1ncnc2c1nc(Sc1ccc(Cl)cc1)n2C1O[C@H](COP(=O)(O)O)[C@@H](O)[C@H]1O` (some centres not stated) returned an inhibition constant (Ki) of 70 µM. Then `Nc1ncnc2c1nc(SCc1cc([N+](=O)[O-])cc([N+](=O)[O-])c1)n2C1O[C@H](COP(=O)(O)O)[C@@H](O)[C@H]1O` (some centres not stated), with 21 µM; and `N#Cc1ccc(CSc2nc3c(O)ncnc3n2C2O[C@H](COP(=O)(O)O)[C@@H](O)[C@H]2O)cc1` (some centres not stated), with 19 µM; and `COc1ccc(CSc2nc3c(=O)[nH]cnc3n2C2O[C@H](COP(=O)(O)O)[C@@H](O)[C@H]2O)cc1` (some centres not stated), with 41 µM. Take `Nc1ncnc2c1nc(Sc1ccccc1)n2C1O[C@H](COP(=O)(O)O)[C@@H](O)[C@H]1O` (some centres not stated): the inhibition constant (Ki) stood at 137 µM. The same measure for `O=[N+]([O-])c1ccc(CSc2nc3c(O)ncnc3n2C2O[C@H](COP(=O)(O)O)[C@@H](O)[C@H]2O)cc1` (some centres not stated): 26 µM. Then `COc1ccc(CSc2nc3c(N)ncnc3n2C2O[C@H](COP(=O)(O)O)[C@@H](O)[C@H]2O)cc1` (some centres not stated), with 84 µM.

For the compound `Nc1ncnc2c1nc(SCc1ccc(F)cc1)n2C1O[C@H](COP(=O)(O)O)[C@@H](O)[C@H]1O` (some centres not stated), the inhibition constant (Ki) worked out at 74 µM. In the case of `O=c1[nH]cnc2c1nc(Sc1cccc(C(F)(F)F)c1)n2C1O[C@H](COP(=O)(O)O)[C@@H](O)[C@H]1O` (some centres not stated), the affinity corresponds to a Ki of 105 µM. The same measure for `O=P(O)(O)OC[C@H]1OC(n2c(NCc3ccccc3)nc3c(O)ncnc32)[C@H](O)[C@@H]1O` (some centres not stated): 236 µM.

In the case of `CCCCCSc1nc2c(N)ncnc2n1C1O[C@H](COP(=O)(O)O)[C@@H](O)[C@H]1O` (some centres not stated), affinity was put at a Ki of 84 µM. Then `Nc1ncnc2c1nc(SCc1ccc([N+](=O)[O-])cc1)n2C1O[C@H](COP(=O)(O)O)[C@@H](O)[C@H]1O` (some centres not stated), with 52 µM; and `O=[N+]([O-])c1ccc(CCSc2nc3c(O)ncnc3n2C2O[C@H](COP(=O)(O)O)[C@@H](O)[C@H]2O)cc1` (some centres not stated), with 54 µM.

Consider `Nc1ncnc2c1nc(SCCc1ccc([N+](=O)[O-])cc1)n2C1O[C@H](COP(=O)(O)O)[C@@H](O)[C@H]1O` (some centres not stated), for which the affinity corresponds to a Ki of 68 µM. Then `Nc1ncnc2c1nc(SCCCc1ccccc1)n2C1O[C@H](COP(=O)(O)O)[C@@H](O)[C@H]1O` (some centres not stated), with 64 µM; and `Nc1ncnc2c1nc(SCc1ccc([N+](=O)[O-])cc1Cl)n2C1O[C@H](COP(=O)(O)O)[C@@H](O)[C@H]1O` (some centres not stated), with 17 µM. For `O=c1[nH]cnc2c1nc(SCc1ccccc1)n2C1O[C@H](COP(=O)(O)O)[C@@H](O)[C@H]1O` (some centres not stated), the affinity, expressed as Ki, was 46 µM. As for `Nc1ncnc2c1nc(SCc1cccc([N+](=O)[O-])c1)n2C1O[C@H](COP(=O)(O)O)[C@@H](O)[C@H]1O` (some centres not stated), the affinity, expressed as Ki, was 47 µM.

The compound `CC(C)(C)c1ccc(CSc2nc3c(N)ncnc3n2C2O[C@H](COP(=O)(O)O)[C@@H](O)[C@H]2O)cc1` (some centres not stated) showed a Ki of 130 µM.

Consider `O=c1[nH]cnc2c1nc(Br)n2C1O[C@H](COP(=O)(O)O)[C@@H](O)[C@H]1O` (some centres not stated), for which the inhibitory constant (Ki) was 271 µM. Turning to `Nc1ncnc2c1nc(S)n2C1O[C@H](COP(=O)(O)O)[C@@H](O)[C@H]1O` (some centres not stated), the affinity corresponds to a Ki of 98 µM. Then `Nc1ncnc2c1nc(SCCc1ccccc1)n2C1O[C@H](COP(=O)(O)O)[C@@H](O)[C@H]1O` (some centres not stated), with 91 µM; and `Nc1ncnc2c1nc(SCc1ccccc1)n2C1O[C@H](COP(=O)(O)O)[C@@H](O)[C@H]1O` (some centres not stated), with 124 µM; and `N#Cc1ccc(CSc2nc3c(N)ncnc3n2C2O[C@H](COP(=O)(O)O)[C@@H](O)[C@H]2O)cc1` (some centres not stated), with 58 µM. Then `Nc1ncnc2c1ncn2[C@@H]1O[C@H](COP(=O)(O)O)[C@@H](O)[C@H]1O` [ADENOSINE PHOSPHATE], with 450 µM.
